Measurements as given in ChEMBL document CHEMBL3600302, “A Ligand-Based Drug Design. Discovery of 4-Trifluoromethyl-7,8-pyranocoumarin as a Selective Inhibitor of Human Cytochrome P450 1A2” (J Med Chem, 2015).

Experiments:
Cytochrome P450 1A2 [1] = target: T1, Cytochrome P450 1A2 (Homo sapiens, UniProt P05177); assay: Inhibition of human microsomal CYP1A2-dependent methoxyresorufin-O-demethylase activity by spectrofluorimetric analysis in presence of NADPH regenerating solution
T1 sequence (P05177 whole entry): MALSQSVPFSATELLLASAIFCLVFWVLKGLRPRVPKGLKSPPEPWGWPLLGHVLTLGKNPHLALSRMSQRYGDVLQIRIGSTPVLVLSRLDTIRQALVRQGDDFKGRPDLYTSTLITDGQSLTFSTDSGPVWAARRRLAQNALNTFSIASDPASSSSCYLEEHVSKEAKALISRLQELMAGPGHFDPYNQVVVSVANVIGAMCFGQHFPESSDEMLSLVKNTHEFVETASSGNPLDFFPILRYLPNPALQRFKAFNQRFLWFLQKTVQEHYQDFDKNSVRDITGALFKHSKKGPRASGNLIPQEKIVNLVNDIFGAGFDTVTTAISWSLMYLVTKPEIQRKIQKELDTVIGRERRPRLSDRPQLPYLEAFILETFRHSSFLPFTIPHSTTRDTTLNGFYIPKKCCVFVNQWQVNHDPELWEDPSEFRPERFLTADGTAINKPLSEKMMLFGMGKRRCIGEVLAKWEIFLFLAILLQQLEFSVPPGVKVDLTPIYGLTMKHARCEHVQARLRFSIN
In short: (§1)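 Microsomal P450 (final 5 nM) in 0.1 M potassium phosphate pH 7.6 with MgCl2 at 37 °C. Substrate final 5 µM: ethoxyresorufin for 1A1/1B1, methoxyresorufin for 1A2. Ki was taken as the x-intercept of Dixon plots (1/v0 vs [I]). Mean ± SD of three independent experiments. Selectivity ratios are ratios of these Ki.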

Cytochrome P450 1A1 = target: T2, Cytochrome P450 1A1 (Homo sapiens, UniProt P04798); assay: Inhibition of human microsomal CYP1A1-dependent ethoxyresorufin-O-deethylase activity at 10 nM measured over 6 mins by spectrofluorimetric analysis in absence of NADPH regenerating solution; conditions: 0.1 h, 0.01 µM
T2 sequence (P04798 whole entry): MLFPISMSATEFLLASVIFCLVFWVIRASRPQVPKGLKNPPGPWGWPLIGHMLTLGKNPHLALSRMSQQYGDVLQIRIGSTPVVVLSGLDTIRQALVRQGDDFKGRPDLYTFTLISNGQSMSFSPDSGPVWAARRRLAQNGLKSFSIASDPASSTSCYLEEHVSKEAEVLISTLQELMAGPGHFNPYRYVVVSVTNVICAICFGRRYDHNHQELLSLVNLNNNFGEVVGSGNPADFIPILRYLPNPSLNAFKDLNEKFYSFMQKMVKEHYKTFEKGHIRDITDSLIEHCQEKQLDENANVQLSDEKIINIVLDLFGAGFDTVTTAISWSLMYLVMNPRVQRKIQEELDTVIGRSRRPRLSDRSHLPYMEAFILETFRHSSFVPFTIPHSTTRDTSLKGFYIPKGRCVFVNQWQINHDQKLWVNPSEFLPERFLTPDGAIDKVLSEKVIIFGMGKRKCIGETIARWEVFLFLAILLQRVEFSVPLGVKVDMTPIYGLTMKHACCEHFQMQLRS
In short: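 Microsomal P450 in 0.1 M potassium phosphate pH 7.6 with MgCl2 and 10 nM inhibitor in DMSO, 2 mL final. Preincubated 5 min at 37 °C either with NADPH-regenerating solution, or without it, with NADPH then added at start. Reaction started with ethoxyresorufin (final 5 µM). Resorufin formation followed 6 min at 37 °C.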

[2] = target: T3, Aryl hydrocarbon receptor (Homo sapiens, UniProt P35869); assay: Activation of human AhR expressed in Saccharomyces cerevisiae MYA-3637 assessed as upregulation of […] at >10^-7 M by LacZ reporter assay; format: ADME
T3 sequence (P35869 whole entry): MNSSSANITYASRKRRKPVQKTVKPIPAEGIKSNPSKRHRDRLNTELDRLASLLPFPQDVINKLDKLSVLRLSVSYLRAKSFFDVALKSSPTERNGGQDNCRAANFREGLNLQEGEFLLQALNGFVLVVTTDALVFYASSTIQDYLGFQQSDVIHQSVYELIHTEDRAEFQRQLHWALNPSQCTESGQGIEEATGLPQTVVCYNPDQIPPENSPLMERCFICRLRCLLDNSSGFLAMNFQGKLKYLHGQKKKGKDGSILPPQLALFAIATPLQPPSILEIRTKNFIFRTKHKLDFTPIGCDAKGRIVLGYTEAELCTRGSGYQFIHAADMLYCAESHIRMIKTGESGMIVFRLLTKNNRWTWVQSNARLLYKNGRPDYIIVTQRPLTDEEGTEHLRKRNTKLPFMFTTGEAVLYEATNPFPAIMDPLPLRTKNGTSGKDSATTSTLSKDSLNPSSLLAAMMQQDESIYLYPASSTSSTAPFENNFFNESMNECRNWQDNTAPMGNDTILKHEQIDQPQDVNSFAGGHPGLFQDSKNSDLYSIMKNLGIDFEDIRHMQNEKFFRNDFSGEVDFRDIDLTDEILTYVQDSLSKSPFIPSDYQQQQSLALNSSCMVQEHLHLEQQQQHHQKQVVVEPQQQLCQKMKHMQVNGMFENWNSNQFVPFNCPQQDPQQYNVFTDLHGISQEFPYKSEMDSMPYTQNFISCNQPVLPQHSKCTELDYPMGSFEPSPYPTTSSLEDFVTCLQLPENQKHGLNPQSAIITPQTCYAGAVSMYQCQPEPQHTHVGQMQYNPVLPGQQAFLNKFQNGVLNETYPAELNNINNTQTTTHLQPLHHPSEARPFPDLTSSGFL
In short: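 Yeast MYA-3637 carrying integrated human AhR (GAL promoter) and a lacZ reporter, grown on synthetic minimal medium without tryptophan, with galactose as carbon source. Compounds in DMSO were added to overnight culture in quadruplicate. Next day A600 was read, then lysis buffer (0.2% sarcosyl, 1 mM DTT, 0.4 mg/mL ONPG) was added. A405/A600 ratio was taken. βNF 10^-8 M served as positive control. At least three repeats.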

Cytochrome P450 1A2 [3] = target: T1, Cytochrome P450 1A2; assay: Inhibition of human microsomal CYP1A2-dependent methoxyresorufin-O-demethylase activity measured over 6 mins by spectrofluorimetric analysis; conditions: 0.1 h
In short: as §1, with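 “1A2. […]” for “1A2.”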

Cytochrome P450 1A2 [4] = target: T1, Cytochrome P450 1A2; assay: Inhibition of human microsomal CYP1A2-dependent methoxyresorufin-O-demethylase activity at 10 nM measured over 6 mins by spectrofluorimetric analysis in absence of NADPH regenerating solution; conditions: 0.1 h, 0.01 µM
CYP1A2 = target: T4, CYP1A2 (Homo sapiens, UniProt P05177); assay: Inhibition of human microsomal CYP1A2-dependent methoxyresorufin-O-demethylase activity at 10 nM preincubated for 5 mins followed by NADPH regenerating solution and substrate addition measured over 6 mins by spectrofluorimetric analysis relative to control; conditions: human microsomal CYP1A2, probe methoxyresorufin (O-demethylation)
T4 sequence (P05177 whole entry): T1 sequence (P05177 whole entry)

- Ki (Cytochrome P450 1A2 [1]): 0.03 µM
- inhibition (INH) (Cytochrome P450 1A1): Not Active
- Activity [2]: Active
- inhibition (INH) (Cytochrome P450 1A2 [3]): Dose-dependent effect
- inhibition (INH) (Cytochrome P450 1A2 [4]): Active
- inhibition at 0.1 h, 0.01 µM (CYP1A2): > 90%
Structure (SMILES): Cc1cc2c(ccc3c(=O)cc(-c4ccccc4)oc32)o1
